Source: ChEMBL document CHEMBL1132947, “Synthesis and biological evaluation of 2'-carbamate-linked and 2'-carbonate-linked prodrugs of paclitaxel: selective activation by the tumor-associated protease plasmin” (J Med Chem, 2000)
Converted amounts (≈) assume the structure as drawn.

Legend:
Assay type in all cases: functional, cell-based
Settings in all cases: Homo sapiens
M19-MEL = experiment: Cytotoxicity against M19 Tumor cell line in SRB Cell viability test
Procedure, shortened: (§1)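 Human tumor cell lines exposed to (pro)drug for 5 days; growth measured by microculture sulforhodamine B assay. ID50 = concentration giving 50% growth inhibition versus untreated control cultures, reported in ng/mL. Experiments run in quadruplicate and results averaged.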

IGROV-1 = experiment: Cytotoxicity against IGROV Tumor cell line in SRB Cell viability test; procedure, shortened: as §1
WiDr = experiment: Cytotoxicity against WIDR Tumor cell line in SRB Cell viability test; procedure, shortened: as §1
A498 = experiment: Cytotoxicity against A498 Tumor cell line in SRB Cell viability test; procedure, shortened: as §1
NCI-H226 = experiment: Cytotoxicity against H226 Tumor cell line in SRB Cell viability test; procedure, shortened: as §1
MCF7 = experiment: Cytotoxicity against MCF-7 Tumor cell line in SRB Cell viability test; procedure, shortened: as §1
EVSA-T = experiment: Cytotoxicity against EVSA-T Tumor cell line in SRB Cell viability test; procedure, shortened: as §1

Compound	IC50 (M19-MEL) [µg/mL]	IC50 (IGROV-1) [µg/mL]	IC50 (WiDr) [µg/mL]	IC50 (A498) [µg/mL]	IC50 (NCI-H226) [µg/mL]	IC50 (MCF7) [µg/mL]	IC50 (EVSA-T) [µg/mL]
CC(=O)O[C@H]1C(=O)[C@@]2(C)[C@H]([C@H](OC(=O)c3ccccc3)[C@]3(O)C[C@H](OC(=O)[C@H](O)[C@@H](NC(=O)c4ccccc4)c4ccccc4)C(C)=C1C3(C)C)[C@]1(OC(C)=O)CO[C@@H]1C[C@@H]2O [PACLITAXEL]	< 0.003	0.01 (≈ 11.7 nM)	< 0.003	< 0.003	< 0.003	< 0.003	< 0.003
CC(=O)O[C@H]1C(=O)[C@@]2(C)[C@H]([C@H](OC(=O)c3ccccc3)[C@]3(O)CC(OC(=O)[C@H](OC(=O)OCc4ccc(NC(=O)[C@H](CCCCN)NC(=O)[C@H](CC(C)C)NC(=O)[C@H](N)C(C)C)cc4)C(NC(=O)c4ccccc4)c4ccccc4)C(C)=C1C3(C)C)[C@]1(OC(C)=O)CO[C@@H]1C[C@@H]2O.Cl.Cl (stereo not given in full)	0.02	0.027	0.011	> 0.06	0.016	0.0092	0.0093
CC(=O)O[C@H]1C(=O)[C@@]2(C)[C@H]([C@H](OC(=O)c3ccccc3)[C@]3(O)CC(OC(=O)[C@H](OC(=O)NCCNC(=O)[C@H](CCCCN)NC(=O)[C@H](Cc4ccccc4)NC(=O)[C@@H](C)N)C(NC(=O)c4ccccc4)c4ccccc4)C(C)=C1C3(C)C)[C@]1(OC(C)=O)CO[C@@H]1C[C@@H]2O.Cl.Cl (stereo not given in full)	0.045	0.019	0.013	0.04	0.041	0.016	0.011
CC(=O)O[C@H]1C(=O)[C@@]2(C)[C@H]([C@H](OC(=O)c3ccccc3)[C@]3(O)CC(OC(=O)[C@H](OC(=O)N(C)CCN(C)C(=O)[C@H](CCCCN)NC(=O)[C@H](CC(C)C)NC(=O)[C@H](N)C(C)C)C(NC(=O)c4ccccc4)c4ccccc4)C(C)=C1C3(C)C)[C@]1(OC(C)=O)CO[C@@H]1C[C@@H]2O.Cl.Cl (stereo not given in full)	0.024	0.026	0.011	0.045	0.025	0.0069	0.0052
CC(=O)O[C@H]1C(=O)[C@@]2(C)[C@H]([C@H](OC(=O)c3ccccc3)[C@]3(O)CC(OC(=O)[C@H](OC(=O)N(C)CCN(C)C(=O)[C@H](CCCCN)NC(=O)[C@H](Cc4ccccc4)NC(=O)[C@@H](C)N)C(NC(=O)c4ccccc4)c4ccccc4)C(C)=C1C3(C)C)[C@]1(OC(C)=O)CO[C@@H]1C[C@@H]2O.Cl.Cl (stereo not given in full)	0.017	0.011	0.01	0.038	0.021	0.0066	0.0072
